The values that follow come from ChEMBL document CHEMBL1121900, “Analgesic narcotic antagonists. 9. 6-Methylene-8 beta-alkyl-N-(cycloalkylmethyl)-3-hydroxy- or -methoxymorphinans” (1981).

Assay [1] deals with Mus musculus. Kind of assay: Inhibition of acetic acid induced mouse writhing assay following s.c. administration. In kind it is functional. To be noted: sc.
Assay [2] deals with T1, Opioid receptor (Rattus norvegicus) (UniProt P33533+P34975+P33535). Kind of assay: Inhibition of morphine analgesia in modified rat tail flick test. It counts as functional. In short, it runs like this:
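Narcotic antagonist activity measured by modified rat tail-flick against an ED80 dose of morphine. Free bases dissolved by dropwise 1 N HCl, then diluted. At least five rats per dose and at least three doses per drug; AD50 determined.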

The target in assay [3] is T1, Opioid receptor (Rattus norvegicus). Kind of assay: Inhibition of morphine analgesia in modified rat tail flick test; Inactive at 25 uMol/kg. In kind it is functional. To be noted: 25 uM.
Assay [4] relates to Mus musculus. Kind of assay: Inhibition of acetic acid induced mouse writhing assay following s.c. administration; Inactive at 30 uMol/kg. In kind it is functional, organism-based. As to conditions: 30 uM.
The subject of assay [5] is Mus musculus. Kind of assay: Inhibition of acetic acid induced mouse writhing assay following s.c. administration; Inactive at 50 uMol/kg. In kind it is functional, organism-based. As to conditions: 50 uM.
The test system of assay [6] is Mus musculus. Kind of assay: Inhibition of acetic acid induced mouse writhing assay following s.c. administration; Inactive. In kind it is functional, organism-based.

Active and inactive are the calls of the source. The calls are words filed in the database; no cut-off is given here.

T1 sequence (P33533 whole entry, looked up): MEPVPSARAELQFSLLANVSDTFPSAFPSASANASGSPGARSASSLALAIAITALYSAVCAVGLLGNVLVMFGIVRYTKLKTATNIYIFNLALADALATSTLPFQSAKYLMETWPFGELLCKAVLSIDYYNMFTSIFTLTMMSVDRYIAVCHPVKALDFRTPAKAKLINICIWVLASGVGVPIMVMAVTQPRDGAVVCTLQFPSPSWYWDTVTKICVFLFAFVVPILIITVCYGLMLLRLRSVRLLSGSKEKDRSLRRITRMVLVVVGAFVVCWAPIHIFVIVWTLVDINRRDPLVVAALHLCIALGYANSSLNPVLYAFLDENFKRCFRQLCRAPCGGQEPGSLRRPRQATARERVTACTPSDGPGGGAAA
T1 sequence (P33535 whole entry, looked up): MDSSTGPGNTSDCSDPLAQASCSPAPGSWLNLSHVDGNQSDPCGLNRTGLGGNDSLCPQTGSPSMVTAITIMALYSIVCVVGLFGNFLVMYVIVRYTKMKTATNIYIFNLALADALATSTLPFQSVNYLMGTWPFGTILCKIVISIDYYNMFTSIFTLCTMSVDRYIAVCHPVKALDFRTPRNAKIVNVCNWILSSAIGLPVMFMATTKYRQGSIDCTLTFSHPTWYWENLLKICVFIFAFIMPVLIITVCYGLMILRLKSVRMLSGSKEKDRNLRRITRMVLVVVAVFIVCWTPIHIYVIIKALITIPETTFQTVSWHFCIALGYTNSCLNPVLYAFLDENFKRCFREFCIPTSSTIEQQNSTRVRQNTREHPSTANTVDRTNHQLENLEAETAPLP
T1 sequence (P34975 whole entry, looked up): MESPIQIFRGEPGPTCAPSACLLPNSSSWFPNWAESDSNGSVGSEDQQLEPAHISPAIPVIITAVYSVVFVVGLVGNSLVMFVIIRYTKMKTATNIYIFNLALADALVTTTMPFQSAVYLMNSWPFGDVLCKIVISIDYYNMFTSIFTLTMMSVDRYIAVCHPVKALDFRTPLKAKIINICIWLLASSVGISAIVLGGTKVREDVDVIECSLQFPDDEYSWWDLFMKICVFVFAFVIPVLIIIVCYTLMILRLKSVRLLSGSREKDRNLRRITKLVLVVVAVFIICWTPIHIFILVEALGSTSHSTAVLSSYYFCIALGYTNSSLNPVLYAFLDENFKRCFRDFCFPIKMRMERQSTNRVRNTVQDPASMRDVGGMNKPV

On to `C=C1C[C@H](C)C2C3Cc4ccc(OC)cc4C2(CCN3CC2CC2)C1` (stereo partly specified), for which the ED50 in assay [1] was 9.5 µmol/kg; in assay [2], 11.3 µmol/kg.
For `COc1ccc2c(c1)C13CCN(CC4CCC4)C(C2)C1[C@@H](C)CC(=O)C3` (stereo partly specified), in that order: 1.38 µmol/kg and 16.4 µmol/kg.
For `C=C1C[C@H](C)C2C3Cc4ccc(OC)cc4C2(CCN3CC2CCC2)C1` (stereo partly specified), in that order: 16.5 µmol/kg and 14.1 µmol/kg.
In the case of `COc1ccc2c(c1)C13CCN(CC4CCC4)C(C2)C1CCC(=O)C3` (stereo unspecified), in assay [3], the ED50 result is “inactive”.
On to `O=C1CCC2C3Cc4ccc(O)cc4C2(CCN3CC2CCC2)C1` (stereo unspecified), for which, in assay [3], the ED50 result was “inactive”.
For the compound `C[C@H]1[C@H]2Cc3ccc(O)cc3[C@]1(C)CCN2CC1CC1`, the ED50 in assay [2] is 0.81 µmol/kg.
`C=C1C[C@H](CC)C2C3Cc4ccc(O)cc4C2(CCN3CC2CC2)C1` (stereo partly specified) returned an ED50 in assay [2] of 2.8 µmol/kg. Further, the ED50 result in assay [4] was “inactive”.
Regarding `CC[C@H]1CC(=O)CC23CCN(CC4CC4)C(Cc4ccc(O)cc42)C13` (stereo partly specified), the ED50 entry in assay [5] was “inactive”. The same compound came in with an ED50 in assay [2] of 4.7 µmol/kg.
In turn, `Oc1ccc2c(c1)[C@@]13CCCC[C@@]1(O)[C@@H](C2)N(CC1CCC1)CC3` yielded a 50% effective dose (ED50) in assay [2] of 2 µmol/kg.
For the compound `CC[C@H]1CC(=O)CC23CCN(CC4CCC4)C(Cc4ccc(O)cc42)C13` (stereo partly specified), the ED50 in assay [1] was 0.54 µmol/kg; in assay [2], 0.82 µmol/kg.
For `C[C@H]1CC(=O)CC23CCN(CC4CCC4)C(Cc4ccc(O)cc42)C13` (stereo partly specified) the same measures were 0.29 µmol/kg and 2.8 µmol/kg.
For `CC(C)=CCN1CC[C@]2(C)c3cc(O)ccc3C[C@H]1[C@H]2C` [(+)-PENTAZOCINE], in that order: 12.9 µmol/kg and 36.4 µmol/kg.
For `C=C1CCC2C3Cc4ccc(O)cc4C2(CCN3CC2CC2)C1` (stereo unspecified) the same measures were 1.2 µmol/kg and 0.37 µmol/kg.
For `O=C1CC[C@@]2(O)[C@H]3Cc4ccc(O)c5c4[C@@]2(CCN3CC2CC2)[C@H]1O5` [NALTREXONE], the ED50 in assay [1] was greater than 28 µmol/kg.
As to `C[C@H]1CC(=O)CC23CCN(CC4CC4)C(Cc4ccc(O)cc42)C13` (stereo partly specified), the ED50 in assay [1] was determined as 10.2 µmol/kg; in assay [2] it was 1.8 µmol/kg.
For `O=C1CCC2C3Cc4ccc(O)cc4C2(CCN3CC2CC2)C1` (stereo unspecified) the same measures were 3.3 µmol/kg and 7.4 µmol/kg.
For `C=CCN1CC[C@]23c4c5ccc(O)c4O[C@H]2[C@@H](O)C=C[C@H]3[C@H]1C5` [NALORPHINE], in that order: 3.5 µmol/kg and 2.5 µmol/kg.
For `C=C1C[C@H](C)C2C3Cc4ccc(O)cc4C2(CCN3CC2CC2)C1` (stereo partly specified) the same measures were 5.3 µmol/kg and 0.89 µmol/kg.
Take `C=C1C[C@H](CC)C2C3Cc4ccc(O)cc4C2(CCN3CC2CCC2)C1` (stereo partly specified): the ED50 in assay [1] is greater than 28 µmol/kg; in assay [2], 21.2 µmol/kg.
For `C=C1CCC2C3Cc4ccc(OC)cc4C2(CCN3CC2CCC2)C1` (stereo unspecified), in that order: 3.2 µmol/kg and greater than 20 µmol/kg.
For `C=C1C[C@H](C)C2C3Cc4ccc(O)cc4C2(CCN3CC2CCC2)C1` (stereo partly specified) the same measures were 0.53 µmol/kg and 2.5 µmol/kg.
In the case of `C=C1CCC2C3Cc4ccc(O)cc4C2(CCN3CC2CCC2)C1` (stereo unspecified), the ED50 in assay [1] was 0.22 µmol/kg; in assay [2], greater than 24 µmol/kg.
`COc1ccc2c(c1)[C@]13CCN(CC4CC4)[C@H](C2)[C@@H]1[C@@H](C)CC(=O)C3` registered an ED50 in assay [2] of 4.3 µmol/kg.
Consider `C=CCN1CC[C@]23c4c5ccc(O)c4O[C@H]2C(=O)CC[C@@]3(O)[C@H]1C5`, for which the ED50 entry in assay [6] was “inactive”.
